A selection: hits, their analogues and other compounds. The true share with any hit is near 3.4%.
p97 ATPase inh = blocks human p97 ATPase activity; AID 1481; 0.42% of 220,000 active; recombinant p97 ATPase, Kinase-Glo ATP luminescence, 3 h; inhibition, % at 8 µM; in the data active means inhibition above about 15%
Target sequence (P55072 whole entry, looked up): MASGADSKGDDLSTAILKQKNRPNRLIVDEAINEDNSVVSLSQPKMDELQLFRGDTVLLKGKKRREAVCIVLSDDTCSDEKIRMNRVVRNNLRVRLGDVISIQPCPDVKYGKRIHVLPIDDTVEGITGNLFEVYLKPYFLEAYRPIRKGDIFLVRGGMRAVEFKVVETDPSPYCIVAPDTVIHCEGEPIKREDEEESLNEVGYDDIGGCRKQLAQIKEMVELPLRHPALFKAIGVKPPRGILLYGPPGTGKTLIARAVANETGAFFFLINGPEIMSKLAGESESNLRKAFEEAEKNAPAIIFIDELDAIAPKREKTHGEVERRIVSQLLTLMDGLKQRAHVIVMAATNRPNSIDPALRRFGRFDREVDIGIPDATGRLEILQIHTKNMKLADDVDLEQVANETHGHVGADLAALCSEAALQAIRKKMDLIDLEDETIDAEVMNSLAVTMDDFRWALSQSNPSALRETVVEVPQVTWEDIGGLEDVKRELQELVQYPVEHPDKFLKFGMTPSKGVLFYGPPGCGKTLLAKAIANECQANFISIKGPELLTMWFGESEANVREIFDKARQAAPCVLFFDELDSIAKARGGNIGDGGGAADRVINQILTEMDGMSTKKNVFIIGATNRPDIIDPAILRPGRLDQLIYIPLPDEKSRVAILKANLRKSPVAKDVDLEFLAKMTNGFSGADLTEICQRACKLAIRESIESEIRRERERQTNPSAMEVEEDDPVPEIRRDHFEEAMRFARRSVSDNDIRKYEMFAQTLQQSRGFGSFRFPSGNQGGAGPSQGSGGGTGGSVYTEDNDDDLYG
Cl transport mod = modulates chloride dependent transport by human KCC2; Q9H2X9; B-score of Tl+ flux slope (higher = more flux/activation; lower = inhibition) at 10 µM; 2.2% of 190,000 active; KCC2 cells, thallium flux FluoZin-2 fluorescence;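 active means thallium flux slope and its plate-corrected score both differing from the plate sample mean at a set confidence after two filtering rounds, in either direction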;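 further: slope of fluorescence scaled to starting intensity during 10 to 20 s after thallium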
DTT redox prof = compounds producing H2O2 with reducing agent – biochemical, NIH compound library profiling, artefact control for MLSCN library redox annotation, primary screen. activation, % at 10 µM. 0.03% of 200,000 active. AID 878. DTT-dependent redox cycling H2O2, phenol red/HRP absorbance; 100% = 100 µM peroxide control, 0% = buffer;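 active means activation of at least 50% relative to the plate's high and low controls in the primary single-dose screen; inactive means activation below 50%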;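 further: compound incubated with DTT at 0.8 mM final as the reducing agent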
Mdm2 ligase inh = blocks human Mdm2 ubiquitin ligase activity. cell-based MDM2 ubiquitination luciferase reporter, 2 h; 0 = plate control, 100 = twice control, blank-subtracted. AID 1230. Q00987. 0.11% of 210,000 active. signal enhancement, % at 5 µM;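 active means signal enhancement of 30% or more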;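 further: luminescence tracks abundance of the self-degrading MDM2-luciferase fusion protein; higher signal means inhibition of MDM2 E3 ligase activity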
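Material: stable MDM2–luciferase fusion reporter cells / Quantity: 2000 cells/well / Dosing: single 5 µM compound dose, 0.2% final DMSO / Buffer or medium: DMEM / Schedule: 4 h cell settling then 2 h compound exposure, 37 °C / Detection: luminescence with SteadyLite reagent, 15 min at room temperature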
ROMK primary = modulates human ROMK potassium channel activity | P48048 | Tet-inducible ROMK, thallium flux fluorescence; actives lie on both sides | B-score at 10 µM | 2% of 130,000 active | AID 1918;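 active means signal ratio slope over the read window, or its plate-corrected B-score, at least 3 SD from the plate mean, either direction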;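 further: B-score of the F/F0 ratio slope over 7 to 12 s after thallium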
PKD1 kinase inh = blocks activity of human protein kinase D1 | inhibition, % (concentration not given with the values) | PKD1 kinase fluorescence polarization assay | 0.056% of 200,000 active | Q15139; in the data active means inhibition above about 50%
ROMK retest = confirmation of human ROMK potassium channel modulators. ROMK thallium flux, fluorescence ratio; stronger effect = lower value. shares compounds with ROMK primary. normalized thallium flux (F/F0 slope) at 10 µM. 54% of 3,000 active;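 active means Flux at 10 µM at least 3 SD below or above vehicle control mean in one or both replicates; inconclusive means no clear call, values can overlap the other calls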
Large screens that a line does not name were inactive (follow-up assays come after a bar, where shown); ! = a repeat was not active.

Nc1nc(-c2ccco2)nn1S(=O)(=O)c1ccccc1	none (no result: Cl transport mod)
O=[N+]([O-])c1ccc(Oc2ccc(S(=O)(=O)N3CCCCC3)cc2)cc1	none (no result: ROMK primary)
CCNC(=S)N/N=C/c1cc(C)n(-c2ccc(Cl)cc2)c1C	ROMK primary 3 | ROMK retest inactive
COc1cc(C(C(=O)NC2CCCCC2)N(Cc2ccco2)C(=O)c2cnccn2)cc(OC)c1OC (stereo not given)	ROMK primary -13 | ROMK retest inactive
CSc1nsc2nc(=O)c(/C=C3\C(C)=Nc4ccc(C)cc43)c(N)n12	none
Clc1ccc(COc2cccc(CNCc3ccncc3)c2)cc1	ROMK primary -3.8 (no result: Mdm2 ligase inh) | ROMK retest inactive
OC(CNCCCCNCC(O)C(F)(F)F)C(F)(F)F (stereo not given)	ROMK primary 2.7 | ROMK retest inactive
CC(CC(=O)NC(C)c1ccc2c(c1)OCCO2)c1ccccc1 (stereo not given)	none (no result: ROMK primary)
c1ccc(-n2cnc3cc(NCc4ccco4)ccc32)cc1	ROMK primary 3.3 | ROMK retest inconclusive
O=C(CSc1nc2ccccc2o1)N1CCN(S(=O)(=O)c2ccc3ccccc3c2)CC1	ROMK primary -3.6 | ROMK retest inactive
COCCCn1c(N)c(-c2nc3ccccc3n2C)c2nc3ccccc3nc21	ROMK primary -4.3 (no result: Cl transport mod) | ROMK retest 0.045
CC1(C)CC(=O)C(C=NCC2CCN(C(=O)Cc3ccccc3)CC2)=C(O)C1	ROMK primary -3.8 | ROMK retest inactive
Cc1ccccc1OCC(=O)N/N=C/C=C/c1ccccc1	none
CC(C)(C)Nc1nc(Cl)nc(NCc2ccccc2)n1	ROMK primary -8.5 (no result: DTT redox prof, PKD1 kinase inh) | ROMK retest 0.047
OCCCc1nc2ccccc2n1CCOc1ccccc1	ROMK primary -2.9 | ROMK retest 0.067
CC(=C\c1ccccc1)/C=C1/SC(=O)N(CCCC(=O)Nc2ccc(C(=O)O)cc2)C1=O	none
CN(C)C(=O)/C(=C\c1ccncc1)NC(=O)c1ccccc1	none
COc1cccc(Cn2c(=S)[nH]c3ccc(N4CCOCC4)cc3c2=O)c1	none
CCOC(=O)c1c(/N=C/c2ccc(OC)cc2O)sc2c1CCN(C)C2	none (no result: DTT redox prof, ROMK primary, PKD1 kinase inh)
COc1cc(NC(=O)COc2ccc(-n3cnnn3)cc2)c(OC)cc1Cl	none (no result: ROMK primary) | ROMK retest inactive
C=CCn1c(=S)[nH]c2ccccc2c1=O	none (no result: Cl transport mod)
Cc1sc(NC(=O)CCCC(=O)O)c(C#N)c1C	none (no result: ROMK primary) | ROMK retest inactive
Cc1cc(C)c(C#N)c(N2CCN(Cc3ccc4c(c3)OCO4)CC2)n1	none (no result: Cl transport mod)
CCOC(=O)C(C)Sc1nnc(Cn2c(=O)sc3ccccc32)n1-c1ccccc1 (stereo not given)	none (no result: ROMK primary) | ROMK retest inconclusive
NC(N)=N/N=C/c1ccc2cccc(OCc3ccccc3)c2n1	ROMK primary -3.7 (no result: DTT redox prof, PKD1 kinase inh) | ROMK retest 0.049
Cc1csc2c(N3CCN(C(=O)Nc4ccc(OC(F)(F)F)cc4)CC3)ncnc12	none (no result: DTT redox prof, ROMK primary, PKD1 kinase inh) | ROMK retest inactive
CCOC(=O)c1c(/N=C/c2ccc(C)cc2O)sc2c1CCC2	ROMK primary -2.4 | ROMK retest 0.039
COc1ccc(-c2noc(CSc3nnc(-c4ccncc4)n3-c3ccc(F)cc3)n2)cc1OC	none (no result: ROMK primary) | ROMK retest inactive
CCCCCCOC(=O)C[N+](C)(C)CCOC1CC2CCC1(C)C2(C)C (stereo not given)	none (no result: Cl transport mod, ROMK primary) | ROMK retest 0.045
CN(C)S(=O)(=O)c1cccc(NC(=S)NC2CCCCC2)c1	none
COc1ccc2c(C)cc(=O)[nH]c2c1	none (no result: Cl transport mod)
COc1ccc(C(=O)Nc2cc(=O)n(C)c(=O)n2C)cc1	none
CN(C)CCCNC(=O)c1cc2sc3ccccc3c2s1	none
CN(C(=S)Nc1ccc(F)cc1)C1(c2ccccc2Cl)CCCCC1=O (stereo not given)	none (no result: ROMK primary) | ROMK retest inactive
Cc1ccc(O)c(C(=O)c2cnn(C(=O)Cc3csc(C)n3)c2)c1	ROMK primary -6.7 | ROMK retest inactive
CC1CCCCC1NC(=O)CCCc1nc2ccccc2c(=O)[nH]1 (stereo not given)	none (no result: ROMK primary)
O=C(Cc1ccccc1)Nc1nc2ccccc2s1	none (no result: ROMK primary)
O=P(c1ccccc1)(c1ccccc1)c1nc(-c2ccccc2)oc1NCc1ccccc1	ROMK primary -1.9 | ROMK retest inactive
O=C(Nc1ccc(Oc2cccc(C(F)(F)F)c2)nc1)c1ccccc1	none (no result: DTT redox prof, ROMK primary, PKD1 kinase inh)
CCOC(=O)c1ccc2[nH]c3c(c2c1)CCCCC3=O	none (no result: ROMK primary) | ROMK retest inactive
O=C(Nc1cccc(N=Cc2cc(Br)cc(Br)c2O)c1)c1ccco1	none (no result: ROMK primary) | ROMK retest 0.11
CCOc1cc(-c2cc(-c3ccc(N)cc3)nc(N)c2C#N)ccc1O	ROMK primary 5 | ROMK retest inactive
OCCCNc1nc(-c2ccc(Cl)cc2)nnc1-c1ccc(Br)cc1	none
COc1ccc(CC(=O)NCCc2ccc(S(N)(=O)=O)cc2)cc1	ROMK primary 1.5 | ROMK retest inactive
S=C(NCc1ccc2c(c1)OCO2)NC1CC1	ROMK primary -19 | ROMK retest inactive
COc1ccc(-n2c(SCc3nnc(-c4ccccc4)o3)nnc2-c2ccccc2)cc1	none (no result: ROMK primary) | ROMK retest 0.064
CCOC(=O)c1c(NC(=O)C2CCCO2)sc2c1CCC2 (stereo not given)	none
CCOC(=O)Cn1cnc(-c2ccc([N+](=O)[O-])cc2)c1	none
CC1CCN(CCCNC(=O)c2ccc(CSCc3cccc(Cl)c3)o2)CC1	ROMK primary -4.2 | ROMK retest 0.053
COc1ccc(-c2nc(CN3CCC(C(=O)N4CCc5ccccc54)CC3)c(C)o2)cc1OC	none (no result: Cl transport mod, ROMK primary) | ROMK retest inconclusive
Cc1cc(Cl)ccc1OCc1cn2cccnc2n1	ROMK primary 4.1 | ROMK retest inconclusive
CN1CCC2(CC1)C1CN(C)CC=C1C(C#N)=C(N)C2(C#N)C#N (stereo not given)	ROMK primary -3.4! | ROMK retest 0.057
Cc1cc(NC(=O)COC(=O)COc2cccc3c2OC(C)(C)C3)no1	none
Cc1ccc(-n2nnnc2SCC(=O)NNC(=O)c2ccco2)c(C)c1	none (no result: ROMK primary)
COc1cccc(/C=N/NC(=O)c2cc3c(OC)cccc3[nH]2)c1OC	none (no result: ROMK primary) | ROMK retest inactive
O=C(Nc1cccc(Cl)c1)N1CCN(C/C=C/c2ccccc2)CC1	ROMK primary -3.6 | ROMK retest inconclusive
CCOC(=O)c1c(-c2ccccc2)csc1NC(=O)CCN1C(=O)c2ccccc2C1=O	none (no result: ROMK primary)
Cc1ccc2c(Cl)cc(Cl)c(OCC(=O)NCCc3ccccn3)c2n1	none
COC(=O)N/N=C1\CCCc2ccccc21	none
